Activity calls are given as the source filed them. A value given as a limit tells only on which side of the number the result lay.

As usually defined, the CC50 is the concentration at which the toxic effect on the cells reaches its halfway point. In general, IC50 refers to the concentration that inhibits the measured activity by half. A word on the EC50: it is the concentration giving half of the maximal effect. What is called half-life is the time in which the quantity being followed falls by half.

A short description of data set [1]: Cytotoxicity against mock-infected CEM-SS cells. In kind it is cell-based. The settings on record: human. A digest of the protocol: (§1)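 Mock-infected CEM-SS or MT-4 cells; CC50 defined as 50% cytotoxic concentration; means of at least two separate experiments.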
The subject of data set [2] is Human immunodeficiency virus 1. Put plainly: Antiviral activity against HIV1 3B in MT4 cells by MTT assay. Conditions: for EC50: Human immunodeficiency virus 1, 3B. In kind it is functional, organism-based. In outline: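 Cytoprotection read-out by MTT in MT-4 cells infected with HIV-1 strain IIIB; EC50 taken as the concentration giving 50% inhibition of viral cytopathicity; means of at least two separate experiments.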

In data set [3] the target is Human immunodeficiency virus type 1 reverse transcriptase (Human immunodeficiency virus 1, UniProt Q72547). Put plainly: Inhibition of HIV1 recombinant reverse transcriptase.
In data set [4] the test system is Human immunodeficiency virus 1. The experiment in a line: Antiviral activity against HIV1 RF in CEM-SS cells by XTT assay. It is filed as functional, organism-based. Conditions: for EC50: Human immunodeficiency virus 1, RF. In outline: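 HIV-1 RF infection of CEM-SS cells, with protection scored by XTT cytoprotection assay; EC50 defined as 50% effective concentration for inhibiting cytopathicity; means of at least two separate experiments.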
Background: Tetrazolium assays rely on reduction of a dye to a coloured formazan, in cell work by metabolically active cells.

Data set [5] can be described thus: Cytotoxicity against mock-infected MT4 cells. The settings on record: human. It is filed as cell-based. In outline: as §1
The subject of data set [6] is Human immunodeficiency virus 2. The experiment in a line: Antiviral activity against HIV2 ROD in MT4 cells by MTT assay. In kind it is functional, organism-based. A digest of the protocol: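 HIV-2 strain ROD infection of MT-4 cells; MTT cytoprotection read-out; EC50 is the 50% effective concentration against virus-induced cytopathicity; mean values from at least two separate experiments.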

Data set [7] is described as follows: Metabolic stability in rat plasma. In kind it is ADME, cell-free. In outline:
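Hydrolytic stability in rat plasma in vitro, with 1,1-diphenylethylene or benzophenone as internal standard; samples followed by HPLC; half-life reported in minutes as mean ± SD of at least two separate experiments.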

For the compound `CONC(=O)CCC/C=C(\c1cc(C)c(OC)c(C(=O)NOC)c1)c1cc(C)c2oc(=O)n(C)c2c1`, the CC50 in data set [1] was found to be 5.4 µM; in data set [5], 18.4 µM. The result in data set [2], in data set [4] and in data set [6] was inactive. For the same compound, the IC50 in data set [3] is > 100 µM.
For `CO/N=C(\F)c1cc(/C(=C\CCCc2nc(C)no2)c2cc(C)c3oc(=O)n(C)c3c2)cc(C)c1OC`, the values for the CC50 in data set [1] and in data set [5] were 2.9 µM and 12.4 µM, respectively. In addition, the values for the EC50 in data set [2] and in data set [4] were 0.24 µM and 0.7 µM, respectively. Further, the IC50 in data set [3] came to 0.67 µM. Further, in data set [6], the result was inactive. Besides, the half-life in data set [7] stood at 60.7 h.
As to `CO/N=C(\Br)CCC/C=C(\c1cc(C)c(OC)c(/C(Br)=N/OC)c1)c1cc(C)c2oc(=O)n(C)c2c1`, the CC50 in data set [1] is 2.1 µM; in data set [5] it was 13.3 µM. The same compound showed an EC50 in data set [2] of 6.3 µM. Further, in data set [3], the IC50 is 0.85 µM. Besides, the result in data set [4] and in data set [6] was inactive. The compound also yielded a half-life in data set [7] of 2.6 h.
Take `COC(=O)CCC/C=C(\c1cc(C)c(OC)c(C(=O)OC)c1)c1cc(C)c2oc(=O)n(C)c2c1`: the CC50 came to 5.1 µM in data set [1] and 16.9 µM in data set [5]. Further, the IC50 in data set [3] was found to be 0.02 µM. For the same compound, in data set [4], the EC50 was determined as 0.02 µM. In data set [6], the outcome was inactive. In addition, the half-life in data set [7] was 0.0217 h.
Turning to `CO/N=C(\Cl)CCC/C=C(\c1cc(C)c(OC)c(/C(Cl)=N/OC)c1)c1cc(C)c2oc(=O)n(C)c2c1`, the CC50 in data set [1] was determined as 1.3 µM; in data set [5], 3.9 µM. In data set [3], the IC50 worked out at 0.6 µM. The outcome in data set [4] and in data set [6] was inactive. The compound further had a half-life in data set [7] of 82.8 h.
In the case of `CONC(=O)c1cc(/C(=C\CCCC(=O)OC(C)(C)C)c2cc(C)c3oc(=O)n(C)c3c2)cc(C)c1OC`, the CC50 is 5.2 µM in data set [1] and 16.8 µM in data set [5]. Further, the result in data set [2], in data set [4] and in data set [6] was inactive. Besides, the IC50 in data set [3] is > 100 µM.
As to `COC(=O)CCCC=C(c1cc(C)c(OC)c(C(=O)OC)c1)c1cc(C)c(OC)c(C(=O)OC)c1`, the CC50 in data set [1] was determined as 6 µM; in data set [5] it was 6.1 µM. Also, the IC50 in data set [3] turned out to be 1 µM. The compound also displayed an EC50 in data set [4] of 0.25 µM. Moreover, the outcome in data set [6] was inactive. In data set [7], this compound yielded a half-life of 0.0127 h.
On to `CO/N=C(\F)c1cc(/C(=C\CCCC(=O)OC)c2cc(C)c3oc(=O)n(C)c3c2)cc(C)c1OC`, for which the values for the CC50 in data set [1] and in data set [5] were 3.9 µM and 21 µM, respectively. Further, the EC50 in data set [2] stood at 0.29 µM; in data set [4], 0.5 µM. In data set [3], the IC50 was determined as 0.55 µM. Further, the result in data set [6] was inactive. Besides, the half-life in data set [7] is 0.153 h.
